Experimental data as given in the M2OR odorant receptor database.

Legend:
Settings in all cases: stereoisomer not certain
OR1A1 (Homo sapiens) = biological target: T1, OR1A1 (Homo sapiens) (UniProt Q9P1Q5)
T1 sequence (whole entry): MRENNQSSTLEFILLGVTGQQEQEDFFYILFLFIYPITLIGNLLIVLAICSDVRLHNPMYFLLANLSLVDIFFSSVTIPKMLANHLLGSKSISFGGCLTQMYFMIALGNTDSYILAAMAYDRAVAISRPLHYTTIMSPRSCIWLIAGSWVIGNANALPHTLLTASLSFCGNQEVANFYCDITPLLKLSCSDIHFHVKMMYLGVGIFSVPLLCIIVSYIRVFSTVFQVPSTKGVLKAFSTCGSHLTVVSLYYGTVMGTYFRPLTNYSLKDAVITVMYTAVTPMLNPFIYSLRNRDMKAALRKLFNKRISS
Method in brief: (§1)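 Transient luciferase assays in mammalian cell lines were common, though methods varied by source. The values come from published papers and their supplementary material, with extra details from the original authors when needed. Responsive refers to a measured signal the original authors judged statistically different from baseline, and non-responsive (inactive) to the remainder.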

OR13C2 (Homo sapiens) = biological target: T2, OR13C2 (Homo sapiens) (UniProt Q8NGS9)
T2 sequence (whole entry): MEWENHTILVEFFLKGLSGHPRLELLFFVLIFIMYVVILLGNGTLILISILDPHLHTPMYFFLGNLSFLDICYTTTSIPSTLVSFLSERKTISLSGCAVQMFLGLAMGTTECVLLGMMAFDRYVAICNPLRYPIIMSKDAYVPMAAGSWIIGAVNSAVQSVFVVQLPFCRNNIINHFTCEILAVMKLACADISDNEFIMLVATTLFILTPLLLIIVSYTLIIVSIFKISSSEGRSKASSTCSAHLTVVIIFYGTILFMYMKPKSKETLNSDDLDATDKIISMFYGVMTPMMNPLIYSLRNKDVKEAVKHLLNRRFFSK
Method in brief: as §1

OR13C3 (Homo sapiens) = biological target: T3, OR13C3 (Homo sapiens) (UniProt Q8NGS6)
T3 sequence (whole entry): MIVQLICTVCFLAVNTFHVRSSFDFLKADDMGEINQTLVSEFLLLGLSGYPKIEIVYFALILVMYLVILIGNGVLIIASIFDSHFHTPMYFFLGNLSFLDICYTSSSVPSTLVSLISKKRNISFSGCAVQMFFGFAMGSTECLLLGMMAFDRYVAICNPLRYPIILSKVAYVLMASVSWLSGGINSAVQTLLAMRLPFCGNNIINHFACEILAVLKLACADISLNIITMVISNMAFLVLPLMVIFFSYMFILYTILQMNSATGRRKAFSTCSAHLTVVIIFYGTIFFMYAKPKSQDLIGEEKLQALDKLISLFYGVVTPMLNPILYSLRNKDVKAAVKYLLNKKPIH
Method in brief: as §1

OR13C4 (Homo sapiens) = biological target: T4, OR13C4 (Homo sapiens) (UniProt Q8NGS5)
T4 sequence (whole entry): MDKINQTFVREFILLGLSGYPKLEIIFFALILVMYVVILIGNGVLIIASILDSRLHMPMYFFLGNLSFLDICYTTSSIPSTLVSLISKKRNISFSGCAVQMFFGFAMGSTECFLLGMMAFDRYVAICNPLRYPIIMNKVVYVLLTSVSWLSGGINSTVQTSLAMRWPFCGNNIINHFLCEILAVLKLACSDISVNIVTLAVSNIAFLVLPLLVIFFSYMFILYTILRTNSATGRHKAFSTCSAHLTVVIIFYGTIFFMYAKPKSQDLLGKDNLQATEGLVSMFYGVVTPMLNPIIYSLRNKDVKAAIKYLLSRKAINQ
Method in brief: as §1

OR13C5 (Homo sapiens) = biological target: T5, OR13C5 (Homo sapiens) (UniProt Q8NGS8)
T5 sequence (whole entry): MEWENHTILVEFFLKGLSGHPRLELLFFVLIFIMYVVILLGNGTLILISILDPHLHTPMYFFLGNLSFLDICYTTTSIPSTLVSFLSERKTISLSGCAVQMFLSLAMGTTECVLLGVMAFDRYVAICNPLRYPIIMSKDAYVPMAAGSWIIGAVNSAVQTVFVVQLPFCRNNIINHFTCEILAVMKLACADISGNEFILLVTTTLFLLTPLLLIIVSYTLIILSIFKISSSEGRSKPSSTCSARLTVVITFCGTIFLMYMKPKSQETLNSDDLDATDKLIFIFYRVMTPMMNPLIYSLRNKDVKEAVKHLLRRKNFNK
Method in brief: as §1

OR13C8 (Homo sapiens) = biological target: T6, OR13C8 (Homo sapiens) (UniProt Q8NGS7)
T6 sequence (whole entry): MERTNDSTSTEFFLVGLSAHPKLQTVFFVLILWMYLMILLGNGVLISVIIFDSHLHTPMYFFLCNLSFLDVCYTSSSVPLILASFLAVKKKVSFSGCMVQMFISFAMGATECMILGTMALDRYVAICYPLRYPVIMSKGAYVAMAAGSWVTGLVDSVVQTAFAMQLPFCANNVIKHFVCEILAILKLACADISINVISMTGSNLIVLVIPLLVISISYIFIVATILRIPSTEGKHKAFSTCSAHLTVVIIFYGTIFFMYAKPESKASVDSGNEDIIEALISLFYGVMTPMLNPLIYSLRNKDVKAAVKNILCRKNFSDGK
Method in brief: as §1

OR13C9 (Homo sapiens) = biological target: T7, OR13C9 (Homo sapiens) (UniProt Q8NGT0)
T7 sequence (whole entry): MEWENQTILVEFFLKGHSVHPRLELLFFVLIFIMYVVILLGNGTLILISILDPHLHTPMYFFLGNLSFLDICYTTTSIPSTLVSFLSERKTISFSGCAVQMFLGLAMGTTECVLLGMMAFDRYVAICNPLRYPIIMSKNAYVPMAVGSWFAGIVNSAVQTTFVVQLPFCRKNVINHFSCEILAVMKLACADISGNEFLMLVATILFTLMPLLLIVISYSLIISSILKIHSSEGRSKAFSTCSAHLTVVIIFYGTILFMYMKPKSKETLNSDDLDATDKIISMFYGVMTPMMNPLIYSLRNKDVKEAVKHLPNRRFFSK
Method in brief: as §1

OR13D1 (Homo sapiens) = biological target: T8, OR13D1 (Homo sapiens) (UniProt Q8NGV5)
T8 sequence (whole entry): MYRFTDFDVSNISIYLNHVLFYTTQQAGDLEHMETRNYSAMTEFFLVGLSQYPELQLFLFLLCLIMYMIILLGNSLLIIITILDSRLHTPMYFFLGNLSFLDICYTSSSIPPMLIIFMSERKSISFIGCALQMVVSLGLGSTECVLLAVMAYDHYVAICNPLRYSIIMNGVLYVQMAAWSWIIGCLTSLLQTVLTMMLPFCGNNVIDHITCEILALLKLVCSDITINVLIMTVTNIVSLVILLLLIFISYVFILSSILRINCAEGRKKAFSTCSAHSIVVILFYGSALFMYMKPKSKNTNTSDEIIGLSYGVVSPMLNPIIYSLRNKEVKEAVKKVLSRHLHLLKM
Method in brief: as §1

OR13F1 (Homo sapiens) = biological target: T9, OR13F1 (Homo sapiens) (UniProt Q8NGS4)
T9 sequence (whole entry): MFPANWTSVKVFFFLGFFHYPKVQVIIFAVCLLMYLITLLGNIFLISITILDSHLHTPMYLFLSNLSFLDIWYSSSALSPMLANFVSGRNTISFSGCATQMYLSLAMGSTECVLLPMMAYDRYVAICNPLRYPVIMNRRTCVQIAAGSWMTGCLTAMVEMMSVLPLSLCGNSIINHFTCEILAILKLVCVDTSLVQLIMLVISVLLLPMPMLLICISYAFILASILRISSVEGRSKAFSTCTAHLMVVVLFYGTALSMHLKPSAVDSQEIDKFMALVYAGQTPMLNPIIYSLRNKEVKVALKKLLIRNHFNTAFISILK
Method in brief: as §1

OR13G1 (Homo sapiens) = biological target: T10, OR13G1 (Homo sapiens) (UniProt Q8NGZ3)
T10 sequence (whole entry): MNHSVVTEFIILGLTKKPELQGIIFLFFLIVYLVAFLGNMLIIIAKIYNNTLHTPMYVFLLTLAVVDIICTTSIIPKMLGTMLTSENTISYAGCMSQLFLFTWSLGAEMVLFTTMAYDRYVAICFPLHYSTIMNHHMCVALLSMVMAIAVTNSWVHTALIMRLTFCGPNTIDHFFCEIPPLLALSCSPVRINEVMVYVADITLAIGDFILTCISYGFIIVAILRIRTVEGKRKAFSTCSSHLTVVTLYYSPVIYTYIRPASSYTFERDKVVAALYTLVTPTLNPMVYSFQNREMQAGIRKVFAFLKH
Method in brief: as §1

OR13H1 (Homo sapiens) = biological target: T11, OR13H1 (Homo sapiens) (UniProt Q8NG92)
T11 sequence (whole entry): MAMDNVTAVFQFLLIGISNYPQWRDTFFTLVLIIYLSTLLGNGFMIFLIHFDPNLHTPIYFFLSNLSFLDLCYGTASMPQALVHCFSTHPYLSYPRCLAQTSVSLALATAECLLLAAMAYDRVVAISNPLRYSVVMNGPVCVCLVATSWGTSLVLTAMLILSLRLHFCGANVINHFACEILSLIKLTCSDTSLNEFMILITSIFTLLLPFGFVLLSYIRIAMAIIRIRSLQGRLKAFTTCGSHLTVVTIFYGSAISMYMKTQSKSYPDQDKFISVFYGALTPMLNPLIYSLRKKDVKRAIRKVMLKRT
Method in brief: as §1

OR13J1 (Homo sapiens) = biological target: T12, OR13J1 (Homo sapiens) (UniProt Q8NGT2)
T12 sequence (whole entry): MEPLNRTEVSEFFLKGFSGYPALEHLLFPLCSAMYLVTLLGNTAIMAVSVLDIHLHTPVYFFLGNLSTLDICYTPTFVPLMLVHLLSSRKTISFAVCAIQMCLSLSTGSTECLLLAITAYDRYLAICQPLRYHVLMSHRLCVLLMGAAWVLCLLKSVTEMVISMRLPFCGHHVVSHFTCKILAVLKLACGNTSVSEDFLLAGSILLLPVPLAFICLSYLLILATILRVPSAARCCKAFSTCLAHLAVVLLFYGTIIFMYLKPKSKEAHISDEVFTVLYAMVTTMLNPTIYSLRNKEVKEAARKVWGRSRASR
Method in brief: as §1

OR14A16 (Homo sapiens) = biological target: T13, OR14A16 (Homo sapiens) (UniProt Q8NHC5)
T13 sequence (whole entry): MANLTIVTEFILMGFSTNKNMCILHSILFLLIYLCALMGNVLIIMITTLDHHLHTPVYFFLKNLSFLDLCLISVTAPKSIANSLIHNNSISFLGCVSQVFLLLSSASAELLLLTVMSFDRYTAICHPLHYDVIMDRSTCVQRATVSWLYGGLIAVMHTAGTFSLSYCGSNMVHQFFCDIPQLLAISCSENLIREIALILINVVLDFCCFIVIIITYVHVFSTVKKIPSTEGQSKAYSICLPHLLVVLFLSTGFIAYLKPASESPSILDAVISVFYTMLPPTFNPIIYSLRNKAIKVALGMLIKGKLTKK
Method in brief: as §1

OR14A2 (Homo sapiens) = biological target: T14, OR14A2 (Homo sapiens) (UniProt Q96R54)
T14 sequence (whole entry): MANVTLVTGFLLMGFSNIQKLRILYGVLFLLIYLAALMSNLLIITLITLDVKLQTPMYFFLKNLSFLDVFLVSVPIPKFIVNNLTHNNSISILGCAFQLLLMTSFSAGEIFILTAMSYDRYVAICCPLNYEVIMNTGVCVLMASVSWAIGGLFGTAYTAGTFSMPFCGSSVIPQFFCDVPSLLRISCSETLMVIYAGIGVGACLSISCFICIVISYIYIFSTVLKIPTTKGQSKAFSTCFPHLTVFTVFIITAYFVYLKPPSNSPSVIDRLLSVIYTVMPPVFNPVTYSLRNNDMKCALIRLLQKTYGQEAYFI
Method in brief: as §1

OR14C36 (Homo sapiens) = biological target: T15, OR14C36 (Homo sapiens) (UniProt Q8NHC7)
T15 sequence (whole entry): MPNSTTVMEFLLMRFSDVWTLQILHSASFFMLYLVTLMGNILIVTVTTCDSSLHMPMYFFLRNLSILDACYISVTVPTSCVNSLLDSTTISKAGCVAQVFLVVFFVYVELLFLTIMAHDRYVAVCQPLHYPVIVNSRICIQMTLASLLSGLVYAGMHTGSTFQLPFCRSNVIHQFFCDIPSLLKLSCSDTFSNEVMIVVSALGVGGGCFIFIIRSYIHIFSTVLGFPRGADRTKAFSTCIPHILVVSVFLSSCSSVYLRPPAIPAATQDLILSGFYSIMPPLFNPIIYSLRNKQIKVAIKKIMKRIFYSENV
Method in brief: as §1

OR14I1 (Homo sapiens) = biological target: T16, OR14I1 (Homo sapiens) (UniProt A6ND48)
T16 sequence (whole entry): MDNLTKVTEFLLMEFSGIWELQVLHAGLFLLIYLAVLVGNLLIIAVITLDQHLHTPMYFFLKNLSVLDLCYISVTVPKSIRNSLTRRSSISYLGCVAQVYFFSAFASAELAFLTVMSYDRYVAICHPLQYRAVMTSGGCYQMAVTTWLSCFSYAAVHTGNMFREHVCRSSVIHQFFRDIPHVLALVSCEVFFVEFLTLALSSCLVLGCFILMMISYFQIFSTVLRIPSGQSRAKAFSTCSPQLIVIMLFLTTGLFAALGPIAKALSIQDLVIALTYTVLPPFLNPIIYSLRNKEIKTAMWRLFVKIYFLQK
Method in brief: as §1

OR14J1 (Homo sapiens) = biological target: T17, OR14J1 (Homo sapiens) (UniProt Q9UGF5)
T17 sequence (whole entry): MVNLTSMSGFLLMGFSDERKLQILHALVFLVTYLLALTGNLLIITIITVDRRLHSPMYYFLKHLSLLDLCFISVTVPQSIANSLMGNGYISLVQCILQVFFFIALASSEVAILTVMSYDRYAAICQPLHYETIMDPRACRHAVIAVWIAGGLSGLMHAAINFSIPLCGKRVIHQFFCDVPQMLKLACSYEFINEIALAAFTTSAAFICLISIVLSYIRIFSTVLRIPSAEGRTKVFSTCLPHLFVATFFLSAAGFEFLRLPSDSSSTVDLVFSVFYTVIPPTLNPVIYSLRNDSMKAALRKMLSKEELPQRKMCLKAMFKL
Method in brief: as §1

OR14K1 (Homo sapiens) = biological target: T18, OR14K1 (Homo sapiens) (UniProt Q8NGZ2)
T18 sequence (whole entry): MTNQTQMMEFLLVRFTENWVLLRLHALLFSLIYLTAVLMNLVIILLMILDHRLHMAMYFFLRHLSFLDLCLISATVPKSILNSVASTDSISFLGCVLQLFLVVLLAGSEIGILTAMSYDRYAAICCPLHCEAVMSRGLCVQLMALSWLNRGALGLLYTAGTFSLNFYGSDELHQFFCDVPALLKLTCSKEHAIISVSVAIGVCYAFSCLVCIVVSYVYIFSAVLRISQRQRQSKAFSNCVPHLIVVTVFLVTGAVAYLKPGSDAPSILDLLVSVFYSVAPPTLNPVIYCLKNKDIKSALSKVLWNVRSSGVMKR
Method in brief: as §1

Measured: odorant receptor agonist call

CC1=CCC(C(C)C)C=C1 (stereo not drawn)
inactive: OR1A1 (Homo sapiens)

CC1=NC(C)C(C)S1 (stereo not drawn)
inactive: all assays above

C=CC(C)(O)CCC=C(C)CCC=C(C)C (stereo not drawn)
active: OR1A1 (Homo sapiens)

Cc1cnc(C)c(C)n1
inactive: all assays above
